The entries come from a sample that favours hits as a whole.
UPR CHOP act = apoptotic UPR (CHOP) activation; 0.34% of 330,000 active; CHO-CHOP luciferase reporter, luminescence; percent of tunicamycin response over DMSO baseline; activation, % at 10 µM;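 active means at 10 µM dose, activation of 40% or more, normalized to positive control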;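 further: 100% = tunicamycin at 10 µg/mL and 0% = DMSO alone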
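Dosing – one dose, 10 µM in 0.5% DMSO · System – CHO-CHOP cells, stable luciferase reporter of PERK-eIF2a-CHOP signalling · Input – 500 cells/well · Control set – tunicamycin 10 µg/mL final as positive, DMSO-only wells as negative · Timing – 6 h compound treatment, 37 °C · Measure – % activation vs tunicamycin · Technique – luminescence read with Steady-Glo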
H9c2 protect = myocardial damage modulation in H9c2 cells. 0.63% of 360,000 active. protection from H2O2 cell death, % at 20 µM. H9c2 cardiomyocytes, H2O2 injury protection, ATPLite, 2 h. AID 588492;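 active means compounds giving at least 50% protection of heart cells from peroxide-induced death in the single-dose screen, raw or plate-pattern-corrected value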;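 further: 0% = DMSO wells with peroxide and 100% = DMSO wells without peroxide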
UPR XBP1 act = adaptive UPR (XBP1) activation; CHO-XBP1 luciferase reporter, IRE1-XBP1 UPR activation, luminescence; percent of tunicamycin response, DMSO as zero; activation, % at 20 µM; 0.33% of 330,000 active; AID 463104;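 active means versus positive control, 20 µM dose yields 30% or more activation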;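 further: 100% = tunicamycin at 10 µg/mL and 0% = DMSO only wells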
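Material: CHO cell line with stable XBP1 luciferase reporter; buffer or medium: F12 medium containing 10% fetal bovine serum; compound: single point, 20 µM final compound, 1% DMSO; incubation: 6 h treatment, 37 °C; measured by: glow luminescence from Steady-Glo reagent; evaluation: activation, % of tunicamycin; control set: tunicamycin high, DMSO low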
iPSC survival up = increases survival of single human iPS cells; hiPSC single-cell survival, ATPlite luminescence; 100% = ROCK inhibitor wells, 0% = DMSO; survival enhancement, % at 20 µM; 0.044% of 360,000 active; in the data active means survival enhancement above about 18%;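 further: cells exposed to compounds for 16 hours before the ATP read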
CHOP inhibitor = inhibitors of CHOP induction in ER stress response. 3.8% of 220,000 active. CHO-K1 CHOP-promoter luciferase, tunicamycin-induced, 15-18 h. inhibition, % at 10 µM;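 active means compounds that reduced the stress-induced luciferase reporter signal by more than about 70% of percent inhibition, limit read from the data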;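 further: 0% = tunicamycin plus vehicle and 100% = wells without tunicamycin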
CHOP confirm = confirmation of CHOP induction inhibitors. shares compounds with CHOP inhibitor. CHO-CHOP promoter luciferase reporter, tunicamycin-induced, luminescence. inhibition, % at 10 µM. 45% of 2,100 active;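 active means mean of three repeat readings of reporter signal inhibition above a set limit, cut at about 70% in these data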;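 further: 0% = tunicamycin plus vehicle and 100% = wells lacking tunicamycin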
* marks the source's active call; other numbers are inactive results.

For COc1ccc(N/N=C(\C=N\O)C(=O)c2ccc(OC)cc2)cc1 the results were UPR CHOP act -1, H9c2 protect -14, UPR XBP1 act 24, iPSC survival up 1 and CHOP confirm 73*.
`O=c1[nH]c(=S)[nH]c(O)c1N=Nc1ccc(-c2ccccc2)cc1[N+](=O)[O-]` gave CHOP inhibitor 102* and CHOP confirm 42.
Screening O=c1/c(=C\c2cccc(O)c2)sc2nc(-c3ccccc3)c(-c3ccccc3)n12 returned UPR CHOP act 2, H9c2 protect 8, UPR XBP1 act 0, iPSC survival up 1, CHOP inhibitor 99* and CHOP confirm 21.
`Cc1cc(/C=N/n2cnnc2)c(C)n1-c1ccc(OCc2ccc(Cl)cc2)cc1` gave UPR CHOP act 17, H9c2 protect -34, UPR XBP1 act 3, iPSC survival up 0, CHOP inhibitor 99* and CHOP confirm 91*.
For Cc1ccc(S(=O)(=O)N2C[C@H]3[C@H]4C(=O)N(C)C(=O)[C@H]4CC(=O)[C@H]3[C@@H]2c2ccccc2F)cc1 the results were H9c2 protect 6 and iPSC survival up 0.
Screening CCOC(=O)C1=C(C)NC(C)=C(C(=O)OCC)C1/C=C/c1ccccc1 returned UPR CHOP act 2, H9c2 protect -5, UPR XBP1 act 1, iPSC survival up 3, CHOP inhibitor 99* and CHOP confirm 92*.
Screening COc1ccc2nc(N3C(=O)C(O)=C(C(=O)c4ccco4)C3c3ccc(C)o3)sc2c1 (stereo not given) returned UPR CHOP act 3, H9c2 protect -1, UPR XBP1 act 0 and iPSC survival up 0.
For Nc1c(C(=O)Nc2ccccc2F)sc2nc(-c3cccnc3)ccc12 the results were UPR CHOP act 4, H9c2 protect 19, UPR XBP1 act 4, iPSC survival up 1, CHOP inhibitor 97* and CHOP confirm 77*.
Screening CCOC(=O)c1ccc2c(c1)nc(SC/C(O)=C(\C#N)c1nc3ccccc3[nH]1)n2CC returned UPR CHOP act 1, H9c2 protect -3, UPR XBP1 act 2, iPSC survival up 4, CHOP inhibitor 99* and CHOP confirm 46.
Cc1cc(N=Cc2c(O)ccc3ccccc23)no1 was read as UPR CHOP act -1, H9c2 protect 13, UPR XBP1 act 0, iPSC survival up -1 and CHOP inhibitor -9.
O=C(c1ccc(Cl)cc1)C1CCN(C(=O)c2ccc(F)cc2)CC1 was read as UPR CHOP act 0, H9c2 protect 0, UPR XBP1 act -2 and iPSC survival up 1.
C[C@@H](C(=O)OCC(=O)c1ccc(F)c(F)c1)N1C(=O)C2CCCCC2C1=O (stereo not given in full) was read as UPR CHOP act 0, H9c2 protect -2, UPR XBP1 act -1 and iPSC survival up 0.
Screening CCOc1ccc(-n2c(C)c(C(=O)O)c3cc(OC)ccc32)cc1 returned UPR CHOP act 0, H9c2 protect -4, UPR XBP1 act 3 and iPSC survival up -1.
Screening Cc1ccc(N(c2ncnc(N)c2[N+](=O)[O-])C2CCCCC2)cc1 returned UPR CHOP act 0, H9c2 protect 6, UPR XBP1 act 2, iPSC survival up 2, CHOP inhibitor 105* and CHOP confirm 100*.
For CCCCN1C(=O)C(CC(=O)NC2CCCCC2)CC(C(=O)N2CCCCCC2)=C1C (stereo not given) the results were iPSC survival up -1.
For COc1cnc(-c2ccccn2)nc1Sc1ccc(C)cc1 the results were UPR CHOP act 37, H9c2 protect -9, UPR XBP1 act 20, iPSC survival up -3 and CHOP inhibitor 47.
For NS(=O)(=O)c1ccc(CNC(=O)c2cc(-c3cccs3)nc3ccccc23)cc1 the results were UPR CHOP act 3, H9c2 protect 7, UPR XBP1 act 3, iPSC survival up 0 and CHOP inhibitor 5.
Screening CCCn1c(=O)c2c(nc3n2CCCN3CCc2ccccc2)n(C)c1=O returned UPR CHOP act 1, H9c2 protect 4, UPR XBP1 act -6 and iPSC survival up 0.
COc1ccc(C2=CC(=O)C=CC2=O)cc1 was read as CHOP inhibitor 103* and CHOP confirm -79.
For N#CC1=C(SCC(=O)Nc2cccc3cccnc23)NC(=O)C(C#N)C12CCCCC2 (stereo not given) the results were UPR CHOP act 2, H9c2 protect -8, UPR XBP1 act 1, iPSC survival up 4 and CHOP inhibitor -11.

Screens deposited in PubChem by several laboratories.
